A short description of data set [1]: Dissociation constant was evaluated. Type of data set: physicochemical. The gist of the method: (§1)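 Rat uterine cytosol from 19-day-old immature Sabra rats, homogenized at 0 °C in TEG buffer (pH 7.4, 10% glycerol, 0.01 M DTT) and spun to 105000g, diluted to 2 uteri/mL. […] Free ligand removed with 2.5% dextran-coated charcoal. Nonspecific binding taken with 10000-fold excess. KA = KL·A50/([L*]+KL), with free [L*] 10 nM.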

Data set [2] has as its target T1, Estrogen receptor (Rattus norvegicus) (UniProt P06211+Q62986). As to the kind of experiment: Uterotrophic effect in rats uterine at 50 ug/day dose. Type of data set: functional, tissue-based. The settings on record: Uterus.
Data set [3] deals with T1, Estrogen receptor (Rattus norvegicus). As to the kind of experiment: Percent uterotrophic effect at 50 ug/day dose compared to estradiol. Format: functional.
Data set [4] has the same target.
Data set [5] shares this target. As to the kind of experiment: Uterotrophic effect in rats uterine at 100 ug/day dose in the presence of 10 ug estradiol. Format: functional, tissue-based. The settings on record: Uterus.
Data set [6] shares this target. The data set can be described thus: Uterotrophic effect in rats uterine at 10 ug/day dose in the presence of 0.16 ug estradiol. Format: functional, tissue-based. As to conditions: Uterus.
Data set [7] has the same target. As to the kind of experiment: Uterotrophic effect in rats uterine at 1000 ug/day dose. Type of data set: functional, tissue-based. As to conditions: Uterus.
Data set [8] shares this target. As to the kind of experiment: Uterotrophic effect in rats uterine at 10 ug/day dose. Type of data set: functional, tissue-based. As to conditions: Uterus.
Data set [9] has the same target. The data set can be described thus: Uterotrophic effect in rats uterine at 100 ug/day dose in the presence of 0.1 ug estradiol. Format: functional, tissue-based. The settings on record: Uterus.
Data set [10] has the same target. The data set can be described thus: Uterotrophic effect in rats uterine at 100 ug/day dose in the presence of 0.5 ug hexestrol. Format: functional, tissue-based. As to conditions: Uterus.
Data set [11] has the same target. As to the kind of experiment: Uterotrophic effect in rats uterine at 1000 ug/day dose in the presence of 0.16 ug estradiol. Format: functional, tissue-based. The settings on record: Uterus.
The target is the same in data set [12]. The data set can be described thus: Uterotrophic effect in rats uterine at 100 ug/day dose in the presence of 0.20 ug estradiol. Type of data set: functional, tissue-based. The settings on record: Uterus.
For data set [13] the target is unchanged. As to the kind of experiment: Uterotrophic effect in rats uterine at 100 ug/day dose in the presence of 0.05 ug hexestrol. Format: functional, tissue-based. The settings on record: Uterus.
The target is the same in data set [14]. As to the kind of experiment: Uterotrophic effect in rats uterine at 100 ug/day dose. Format: functional, tissue-based. The settings on record: Uterus.
Data set [15] shares this target. The data set can be described thus: Percent uterotrophic effect at 100 ug/day dose compared to estradiol. Type of data set: functional.
Data set [16] has the same target. As to the kind of experiment: Uterotrophic effect in rats uterine at 1 ug/day dose in the presence of 0.08 ug estradiol. Format: functional, tissue-based. The settings on record: Uterus.
Data set [17] has the same target. As to the kind of experiment: Uterotrophic effect in rats uterine at 500 ug/day dose in the presence of 0.08 ug estradiol. Type of data set: functional, tissue-based. The settings on record: Uterus.
Data set [18] has the same target. As to the kind of experiment: Uterotrophic effect in rats uterine at 500 ug/day dose. Type of data set: functional, tissue-based. The settings on record: Uterus.
Data set [19] has the same target. The settings on record: Uterus.
Data set [20] shares this target. The data set can be described thus: Uterotrophic effect in rats uterine at 500 ug/day dose in the presence of 0.10 ug estradiol. Format: functional, tissue-based. The settings on record: Uterus.
Data set [21] shares this target. As to the kind of experiment: Percent uterotrophic effect at 500 ug/day dose compared to estradiol. Type of data set: functional.
For data set [22] the target is unchanged. The data set can be described thus: Uterotrophic effect in rats uterine at 500 ug/day dose in the presence of 0.2 ug estradiol. The settings on record: Uterus. Type of data set: functional, tissue-based.
Data set [23] shares this target. As to conditions: Uterus. The source holds these as a separate data set.
The target is the same in data set [24]. As to the kind of experiment: Uterotrophic effect in rats uterine at 500 ug/day dose in the presence of 10 ug estradiol. Format: functional, tissue-based. The settings on record: Uterus.
For data set [25] the target is unchanged. The data set can be described thus: Uterotrophic effect in rats uterine at 10 ug/day dose in the presence of 0.08 ug estradiol. Type of data set: functional, tissue-based. As to conditions: Uterus.
Data set [26] has the same target. As to the kind of experiment: Percent uterotrophic effect at 10 ug/day dose compared to estradiol. Format: functional.
Data set [27] has the same target. As to the kind of experiment: Uterotrophic effect in rats at 10 ug/day dose. Format: functional, tissue-based. As to conditions: Uterus.
Data set [28] can be described thus: Dissociation constant was evaluated. Format: functional. The gist of the method:
as §1

Data set [29] addresses T1, Estrogen receptor (Rattus norvegicus). The data set can be described thus: Uterotrophic effect in rats uterine at 0.01 ug/day dose. Type of data set: functional, tissue-based. As to conditions: Uterus.
Data set [30] shares this target. The data set can be described thus: Percent uterotrophic effect at 0.1 ug/day dose compared to estradiol. Type of data set: functional.
Data set [31] has the same target. As to the kind of experiment: Uterotrophic effect in rats uterine at 0.03 ug/day dose. Format: functional, tissue-based. The settings on record: Uterus.
For data set [32] the target is unchanged. The data set can be described thus: Uterotrophic effect in rats uterine at 0.3 ug/day dose. Format: functional, tissue-based. The settings on record: Uterus.
Data set [33] shares this target. The data set can be described thus: Uterotrophic effect in rats at 0.1 ug/day dose. Format: functional, tissue-based. The settings on record: Uterus.
For data set [34] the target is unchanged. As to conditions: Uterus. This is another data set of the same source.

Where “and” joins values, the source holds several entries; their conditions need not be identical. Equal values may be shown once.

As to `CC/C(=C(/CC)c1ccc(O)cc1)c1ccc(O)cc1` [DIETHYLSTILBESTROL], the KA in data set [1] amounted to 400 pM.

On to `CC/C(=C(\c1ccc(NC(C)=O)cc1)c1ccc(ON(C)C)cc1)c1ccccc1`, for which the Max uterine weight in [2] is 41.8 mg. Also, in data set [3], the Effect worked out at 60%.

`CC/C(=C(/c1ccc(O)cc1)c1ccc(NC(C)=O)cc1)c1ccccc1`: the Max uterine weight in data set [2] was 65.8 mg. The compound also displayed an Effect in data set [3] of 98%. Besides, the A50 in data set [4] turned out to be 1200 nM.

As for `CC/C(=C(\c1ccc(F)cc1)c1ccc(OCCN(C)C)cc1)c1ccccc1`, the Uterine weight in [5] was 80.3; in [6], 72.2; in [7] it was 85.7; in data set [8] it was 68.9; in [9], 74; in data set [10], 71.2. The Uterine weight was found to be 76.9 in data set [11], 73.8 in data set [12], 70.4 in data set [13] and 76.4 in [14]. This compound also gave an A50 in data set [4] of 5000 nM. In [14], this compound displayed a Max uterine weight of 76.4 mg. For the same compound, the Effect in data set [15] worked out at 108%.

Consider `CC/C(=C(\c1ccc(N)cc1)c1ccc(OCCN(C)C)cc1)c1ccccc1`, for which the Uterine weight in [5] was 57.1; in data set [16], 58.2; in [17], 56.5; in data set [12] it was 43; in data set [13], 46 and 70.3; in data set [18], 54. Also, the Uterine weight in data set [14] was 50.3; in data set [19], 29.6; in [20], 46; in [22], 62; in data set [23], 44; in data set [24] it was 67.2. Besides, the Uterine weight in data set [25] was found to be 54.8. Further, the A50 in [4] was determined as 20 nM. The compound also gave a Max uterine weight in data set [18] of 54 mg. Further, the Effect in [21] turned out to be 76%.

In data set [26], `CC/C(=C(/c1ccc(O)cc1)c1ccc(F)cc1)c1ccccc1` gave an Effect of 140%. The compound also came in with a Max uterine weight in [27] of 97 mg. Moreover, the KA in data set [28] worked out at 63 nM. Also, the A50 in data set [4] is 670 nM.

For `CC[C@H](c1ccc(O)cc1)[C@@H](CC)c1ccc(O)cc1`, the Uterine weight in [29] was 29.3; in [31] it was 62.6; in data set [32] it was 94.5; in data set [19] it was 90.2; in data set [23], 97.3; in [34] it was 86.8. For the same compound, in data set [30], the Effect came to 143%. The compound further gave a Max uterine weight in data set [33] of 62.6 mg.

The record behind these values is ChEMBL document CHEMBL1122823, “Synthesis and receptor-binding affinity of fluorotamoxifen, a possible estrogen-receptor imaging agent” (J Med Chem, 1985).
